In brackets after ≈: the same amount, converted by molar mass.

The test system of data set [1] is PANC-1. Nature of the data set: Antiproliferative activity against human PANC1 cells after 48 hrs by MTT assay. The note with it: PANC-1, 48 h. Type of data set: functional, cell-based. Put shortly:
(§1)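 Cells were seeded at 5×10^5 cells/mL overnight and exposed to graded compound concentrations for 48 h. MTT (5 mg/mL stock) was added for 4 h at 37 °C, and formazan was dissolved in DMSO. Absorbance was read at 570 nm. IC₅₀ was fitted from the curves; values are mean ± SD, n = 3.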

The next data set concerns BXPC-3. The data set can be described thus: Antiproliferative activity against human BxPC3 cells after 48 hrs by MTT assay. Type of data set: functional, cell-based. The note with it: BXPC-3, 48 h. Put shortly:
as §1

Data set [2] concerns HCT-116. The data set can be described thus: Antiproliferative activity against human HCT116 cells after 48 hrs by MTT assay. The note with it: HCT-116, 48 h. The data set is classed as functional, cell-based. In short, it runs like this: as §1
For data set [3], the system named is HCT-116. Nature of the data set: Antiproliferative activity against p53-deficient human HCT116 cells after 48 hrs by MTT assay. The note with it: HCT-116, 48 h. Type of data set: functional, cell-based. In short, it runs like this: as §1
Background: Formazan colour is commonly taken as a measure of viable cells.

The next data set has as its system MCF7. Nature of the data set: Antiproliferative activity against human MCF7 cells after 48 hrs by MTT assay. The data set is classed as functional, cell-based. The note with it: MCF7, 48 h. Put shortly:
as §1

The test system of a further data set is A549. Nature of the data set: Antiproliferative activity against human A549 cells after 48 hrs by MTT assay. The note with it: A549, 48 h. Type of data set: functional, cell-based. Put shortly:
as §1

A further data set relates to MDA-MB-231. The data set can be described thus: Antiproliferative activity against human MDA-MB-231 cells after 48 hrs by MTT assay. The data set is classed as functional, cell-based. To be noted: MDA-MB-231, 48 h. Put shortly:
as §1

The test system of data set [4] is PANC-1. Nature of the data set: Antitumor activity against human PANC1 cells xenografted in nude mouse assessed as inhibition of tumor weight at 10 mg/kg administered every 2 days for 21 days relative to vehicle-treated control. The data set is classed as functional. (In general: A xenograft is tissue or cells of one species grown in another, often human tumour cells in immunodeficient mice.)

Data set [5] can be described thus: Intrinsic aqueous solubility of the compound. Type of data set: physicochemical. The note with it: read-out: Intrinsic_solubility. In short, it runs like this:
(§2)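 Intrinsic aqueous solubility and log D at pH 7.4 were measured on a pION Gemini Profiler.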

Data set [6] can be described thus: Distribution co-efficient, log D of the compound at pH 7.4. Type of data set: physicochemical. The note with it: buffer. Put shortly:
as §2

The nature of data set [7]: Effective permeability of the compound at pH 7.4 by PAMPA. To be noted: read-out: Peff. The data set is classed as ADME. In short, it runs like this:
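Effective permeability was measured by double-sink PAMPA on a pION PAMPA Explorer.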

The term IC50 denotes the concentration that inhibits the measured activity by half. The low end stands for higher potency, the high end for lower potency. As to `Cc1c(C(=O)NCCN(C)C)oc2ccc(N(Cc3ccc(Br)cc3)S(=O)(=O)c3ccc(Br)cc3)cc12`, the 50% inhibitory concentration (IC50) in the data set on PANC-1 [1] was 5.94 µM; in the data set on BXPC-3 it was 4.79 µM; in the data set on HCT-116 [2], 3.64 µM; in the data set with HCT-116 [3], 1.2 µM; in the data set on MCF7 it was 3.66 µM; in the data set with A549, 5.4 µM. The compound also had a concentration for half-maximal inhibition (IC50) in the data set on MDA-MB-231 of 8.24 µM.
In the case of `Cc1c(C(=O)N2CCN(C)CC2)oc2ccc(N(Cc3ccc(Br)cc3)S(=O)(=O)c3ccc(Br)cc3)cc12`, the IC50 in the data set on PANC-1 [1] is greater than 40 µM; in the data set with BXPC-3, greater than 40 µM; in the data set on HCT-116 [2], 8.55 µM; in the data set on HCT-116 [3] it was 5.47 µM; in the data set on MCF7 it was greater than 40 µM; in the data set with A549, 22.3 µM. This compound also displayed an IC50 in the data set on MDA-MB-231 greater than 40 µM.
One may read the inhibition in vivo as the share of the control response that was lost under treatment. For `COc1cccc2c1C(=O)c1c(O)c3c(c(O)c1C2=O)C[C@@](O)(C(=O)CO)C[C@@H]3O[C@H]1C[C@H](N)[C@H](O)[C@H](C)O1` [DOXORUBICIN], the IC50 worked out at 0.41 µM with PANC-1 [1], 0.56 µM in the data set on BXPC-3 and 0.49 µM in the data set with MDA-MB-231. Moreover, the inhibition in vivo at 10 mg/kg in the data set on PANC-1 [4] was determined as 71.9%.
In the case of `Cc1c(C(=O)NCCN2CCN(C)CC2)oc2ccc(N(Cc3ccc(Br)cc3)S(=O)(=O)c3ccc(Br)cc3)cc12`, the IC50 was found to be 5.04 µM in the data set on PANC-1 [1]; 2.6 µM in the data set on BXPC-3; 3.81 µM in the data set on HCT-116 [2]; 2.59 µM in the data set with HCT-116 [3]; 5.66 µM in the data set on MCF7; 5.03 µM in the data set on A549. Further, the IC50 in the data set on MDA-MB-231 came to 7.5 µM.
As to `Cc1ccc(NC(=O)c2oc3ccc(N(Cc4ccc(Br)cc4)S(=O)(=O)c4ccc(Br)cc4)cc3c2C)nc1`, the IC50 with PANC-1 [1], with BXPC-3, with HCT-116 [2], in the data set on HCT-116 [3], with MCF7 and in the data set on A549 was greater than 40 µM throughout. The same compound had an IC50 in the data set on MDA-MB-231 greater than 40 µM.
Take `Cc1c(C(=O)NCCN2CCCCC2)oc2ccc(N(Cc3ccc(Br)cc3)S(=O)(=O)c3ccc(Br)cc3)cc12`: the half-maximal inhibitory concentration (IC50) in the data set with PANC-1 [1] worked out at 6.94 µM; in the data set on BXPC-3, 3.71 µM; in the data set with HCT-116 [2], 2.23 µM; in the data set on HCT-116 [3] it was 2.84 µM; in the data set with MCF7, 3.36 µM; with A549, 5.17 µM. In addition, the 50% inhibitory concentration (IC50) in the data set with MDA-MB-231 turned out to be 9.26 µM.
Take `CC(=O)NCCNC(=O)c1oc2ccc(N(Cc3ccc(Br)cc3)S(=O)(=O)c3ccc(Br)cc3)cc2c1C`: the IC50 with PANC-1 [1] was 34.8 µM; in the data set with BXPC-3 it was greater than 40 µM; in the data set with HCT-116 [2], 12.2 µM; with HCT-116 [3] it was 20.4 µM; in the data set on MCF7, 21.3 µM; in the data set with A549, greater than 40 µM. Also, in the data set with MDA-MB-231, the half-inhibitory concentration (IC50) was greater than 40 µM.
The term logD denotes the decadic logarithm of the distribution of all forms, ionised or not, between an organic phase and buffer at a given pH. A lower logD goes with lower lipophilicity. Turning to `CCN(CC)CCNC(=O)c1oc2ccc(N(Cc3ccc(Br)cc3)S(=O)(=O)c3ccc(Br)cc3)cc2c1C`, the IC50 amounted to 1.52 µM with PANC-1 [1]; 1.08 µM in the data set on BXPC-3; 2.39 µM with HCT-116 [2]; 1.66 µM with HCT-116 [3]; 2.84 µM with MCF7; 2.98 µM with A549. For the same compound, half-maximal inhibition in the data set with MDA-MB-231 (IC50) required 3.73 µM. In addition, in [5], the solubility worked out at 21 µg/mL (≈ 31 µM). Also, the logD in [6] was determined as 2.53. Besides, the Papp in data set [7] came out at 2.54 ×10⁻⁶ cm/s.
In the case of `Cc1c(C(=O)N2CCNCC2)oc2ccc(N(Cc3ccc(Br)cc3)S(=O)(=O)c3ccc(Br)cc3)cc12`, the half-maximal inhibitory concentration (IC50) was 8.38 µM in the data set on PANC-1 [1]; 19.6 µM in the data set with BXPC-3; 3 µM in the data set with HCT-116 [2]; 3.3 µM in the data set with HCT-116 [3]; 9.72 µM in the data set on MCF7; 8.68 µM with A549. The same compound gave a concentration for half-maximal inhibition (IC50) with MDA-MB-231 of 9.04 µM.

Source of the values: ChEMBL document CHEMBL4130343, “Design, synthesis, and evaluation of benzofuran derivatives as novel anti-pancreatic carcinoma agents via interfering the hypoxia environment by targeting HIF-1α pathway” (Eur J Med Chem, 2017).
